# Data reported in paper PMC6221089 (Diabetes, Obesity & Metabolism, 2018).
# No end group written: not given here.
# How the values were obtained:
# [1] = tested on: people with type 2 diabetes; assay type: in vivo
# How it was run: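 Stepwise hypoglycaemic clamp about 48 h after the 13th weekly s.c. dose; participants fasted (water allowed), supine or semi-supine, with 30-min target PG plateaux. At each target level, symptoms were scored on the Edinburgh Hypoglycaemia Scale and recognition recorded as a yes/no answer to "Do you feel hypo?".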
# [2] = tested on: people with type 2 diabetes; assay: Vital signs during the hypoglycaemic clamp; assay type: in vivo
# How it was run: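 Heart rate and systolic and diastolic BP recorded at each 30-min target PG level of the stepwise hypoglycaemic clamp. Each value is the mean of two readings, at 0 and 30 min. The clamp was run about 48 h after the 13th weekly s.c. dose, with participants fasted and supine or semi-supine.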
# plasma glucose = assay type: in vivo, people with type 2 diabetes
# How it was run: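 Clamp performed about 48 h after the 13th dose, with four 30-min target PG levels. AUC of glucose infusion rate computed at each level. Fasting PG measured on the morning of the day before the clamp. Recovery defined as PG ≥4.0 mmol/L, timed from termination of the insulin infusion at nadir; spontaneous recovery meant reaching this <40 min.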
# [3] = tested on: people with type 2 diabetes; assay: Safety assessments; assay type: in vivo
# How it was run: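 Treatment-emergent adverse events counted from baseline to the follow-up visit: those starting on or after the first treatment day and no later than follow-up. Dosing was once-weekly s.c. self-injection for 13 doses per crossover period (0.25, 0.5, then 1.0 mg escalation; placebo volume-matched). Follow-up was in the final week of the second 5-week sampling period.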
# [4] = tested on: counterregulatory responses to hypoglycaemia; conditions: cited from earlier work
# [5] = LEADER trial; cited from earlier work
# [6] = once-weekly s.c. treatment, 13 doses
compound,measurement,setting,value
CC[C@H](C)[C@H](NC(=O)[C@H](Cc1ccccc1)NC(=O)[C@H](CCC(=O)O)NC(=O)[C@H](CCCCNC(=O)COCCOCCNC(=O)COCCOCCNC(=O)CC[C@H](NC(=O)CCCCCCCCCCCCCCCCC(=O)O)C(=O)O)NC(=O)[C@H](C)NC(=O)[C@H](C)NC(=O)[C@H](CCC(N)=O)NC(=O)CNC(=O)[C@H](CCC(=O)O)NC(=O)[C@H](CC(C)C)NC(=O)[C@H](Cc1ccc(O)cc1)NC(=O)[C@H](CO)NC(=O)[C@H](CO)NC(=O)[C@@H](NC(=O)[C@H](CC(=O)O)NC(=O)[C@H](CO)NC(=O)[C@@H](NC(=O)[C@H](Cc1ccccc1)NC(=O)[C@@H](NC(=O)CNC(=O)[C@H](CCC(=O)O)NC(=O)C(C)(C)NC(=O)[C@@H](N)Cc1cnc[nH]1)[C@@H](C)O)[C@@H](C)O)C(C)C)C(=O)N[C@@H](C)C(=O)N[C@@H](Cc1c[nH]c2ccccc12)C(=O)N[C@@H](CC(C)C)C(=O)N[C@H](C(=O)N[C@@H](CCCNC(=N)N)C(=O)NCC(=O)N[C@@H](CCCNC(=N)N)C(=O)NCC(=O)O)C(C)C [semaglutide],Estimated mean hypoglycaemic symptom score vs placebo,"[1]; Edinburgh Hypoglycaemia Scale, target PG level 5.5 mmol/L",No difference
same,Effect on cognitive function,"[1]; Trail Making-B, Digit Symbol Substitution, Four-Choice Reaction Time tests, all PG levels",no effect
same,"Hypoglycaemia recognition, answer to ""Do you feel hypo?""",[1]; target level 5.5 mmol/L,all participants answered “no”
same,"Response to hypoglycaemia for heart rate, systolic or diastolic BP vs placebo",[2],no systematic differences
same,Time to reach recovery (PG ≥4.0 mmol/L),plasma glucose; geometric mean,44 min
same,Proportion of participants who recovered spontaneously,plasma glucose; reaching PG ≥4.0 mmol/L < 40 minutes after termination of the insulin infusion at nadir,~ 50%
same,Severity of adverse events,"[3]; all events, both treatments",mild or moderate
same,"Clinical laboratory assessments (including amylase, lipase and calcitonin), physical examination or ECG",[3]; baseline to follow-up,No safety findings
same,Development of anti-semaglutide antibodies,[3]; baseline to follow-up,no participant developed anti‐semaglutide antibodies
same,Deaths or pancreatitis cases,[3]; during the trial,No deaths or pancreatitis cases
same,"Diastolic BP, mean (SD) change from baseline to end-of-treatment",[3]; [6],−2 [10] mm Hg
same,"Heart rate, mean (SD) change from baseline to end-of-treatment",[3]; [6],6 [8] beats/min
same,"Systolic BP, mean (SD) change from baseline to end-of-treatment",[3]; [6],−8 [16] mm Hg
"Native GLP‐1: incretin hormone secreted by intestinal L cells in response to food intake (HAEGTFTSDVSSYLEGQAAKEFIAWLVKGR; ends and bridges not checked; UniProt P01275 98-127, looked up)",Effect on the response to hypoglycaemia,[4]; healthy volunteers,no effect
liraglutide: GLP‐1 receptor agonist with a similar structure to semaglutide but a different pharmacokinetic profile,Incidence of severe hypoglycaemia compared with placebo,[5],statistically significantly lower
same,Effect on the counterregulatory responses to hypoglycaemia,[4],no effect
